Consider 18 molecules from ChEMBL document CHEMBL3259691, “Synthesis and cytotoxic activity of nitric oxide-releasing isosteviol derivatives” (Bioorg Med Chem Lett, 2014).

Assay [1] is described as follows: Cytotoxicity against mouse B16F10 cells after 48 hrs by MTT assay. Type of assay: functional, cell-based. To be noted: B16-F10, 48 h. The method, boiled down:
(§1)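 Cells seeded in 96-well plates, exposed to compounds at various concentrations for 48 h at 37°C, 5% CO2. MTT (0.5 mg/mL) then added for 4 h, supernatant removed, formazan dissolved in DMSO, absorbance read at 570 nm. Percent inhibition of proliferation calculated per concentration; IC50 derived from dose-dependent response.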

The test system of a further assay is HepG2. Kind of assay: Cytotoxicity against human HepG2 cells after 48 hrs by MTT assay. The note with it: HepG2, 48 h. Type of assay: functional, cell-based. The method, boiled down: as §1

With `C[C@@]12CC[C@@H]3[C@@](CC[C@H]4[C@@]3(C)CCC[C@@]4(C)C(=O)NCC(=O)OCCOc3no[n+]([O-])c3S(=O)(=O)c3ccccc3)(CC(=O)O1)C2`, in assay [1], it took 3.52 µM to reach half-maximal inhibition (IC50).

Take `C[C@@]12CC[C@@H]3[C@@](CC[C@H]4[C@@]3(C)CCC[C@@]4(C)C(=O)NCC(=O)OCCOc3no[n+]([O-])c3S(=O)(=O)c3ccccc3)(CC1=O)C2`: the half-inhibitory concentration (IC50) was 2.76 µM in assay [1] and over 50 µM in the assay on HepG2. In assay [1], `C[C@@]12CC[C@@H]3[C@@](CC[C@H]4[C@@]3(C)CCC[C@@]4(C)C(=O)NCC(=O)OCCCOc3no[n+]([O-])c3S(=O)(=O)c3ccccc3)(CC1=O)C2` displayed an IC50 of 8.06 µM.

Turning to `C[C@@]12CC[C@@H]3[C@@](CC[C@H]4[C@@]3(C)CCC[C@@]4(C)C(=O)NCC(=O)OCC#CCOc3no[n+]([O-])c3S(=O)(=O)c3ccccc3)(CC1=O)C2`, the IC50 was 0.25 µM in assay [1] and 4.24 µM in the assay with HepG2. As to `C[C@@]12CC[C@@H]3[C@@](CC[C@H]4[C@@]3(C)CCC[C@@]4(C)C(=O)NCC(=O)OCCCOc3no[n+]([O-])c3S(=O)(=O)c3ccccc3)(CC(=O)O1)C2`, half-maximal inhibition in assay [1] (IC50) was put at 2.05 µM. In assay [1], `C[C@]12CC[C@@H]3[C@](CC[C@H]4[C@@]3(C)CCC[C@@]4(C)C(=O)NCC(=O)OCCCCOc3no[n+]([O-])c3S(=O)(=O)c3ccccc3)(C1)C(C=O)O2` (some centres not stated) came in with an IC50 of 5.21 µM. In the case of `C=C1C(=O)[C@@]2(C)CC[C@@H]3[C@]1(CC[C@H]1[C@@]3(C)CCC[C@@]1(C)C(=O)NCC(=O)OCCOc1no[n+]([O-])c1S(=O)(=O)c1ccccc1)C2`, the IC50 in assay [1] worked out at 1.01 µM; in the assay on HepG2 it was 7.13 µM. Taken in the same sequence, the figures for `C=C1C(=O)[C@@]2(C)CC[C@@H]3[C@]1(CC[C@H]1[C@@]3(C)CCC[C@@]1(C)C(=O)NCC(=O)OCCCOc1no[n+]([O-])c1S(=O)(=O)c1ccccc1)C2` were 0.016 µM and 38.6 µM.

With `C=C[C@]12CC[C@H]3[C@@](C)(CCC[C@@]3(C)C(=O)O)[C@@H]1CC[C@](C)(COC(=O)CCC(=O)OCCOc1no[n+]([O-])c1S(=O)(=O)c1ccccc1)C2`, the IC50 came out at 1.98 µM in assay [1] and 6.44 µM in the assay on HepG2. Consider `C=C[C@]12CC[C@H]3[C@@](C)(CCC[C@@]3(C)C(=O)O)[C@@H]1CC[C@](C)(COC(=O)CCC(=O)OCCCOc1no[n+]([O-])c1S(=O)(=O)c1ccccc1)C2`, for which the IC50 in assay [1] is over 50 µM.

For the molecule `C=C[C@]12CC[C@H]3[C@@](C)(CCC[C@@]3(C)C(=O)O)[C@@H]1CC[C@](C)(COC(=O)CCC(=O)OCC#CCOc1no[n+]([O-])c1S(=O)(=O)c1ccccc1)C2`, the IC50 in assay [1] was determined as 3.84 µM; with HepG2, 7.54 µM.

On to `COC(=O)[C@]1(C)CCC[C@@]2(C)[C@@H]3CC[C@@]4(C)C[C@]3(CC[C@@H]21)C/C4=N\OC(=O)CCC(=O)OCCOc1no[n+]([O-])c1S(=O)(=O)c1ccccc1`, for which, in the assay on HepG2, the 50% inhibitory concentration (IC50) was determined as 30.2 µM.

In the assay on HepG2, `COC(=O)[C@]1(C)CCC[C@@]2(C)[C@@H]3CC[C@@]4(C)C[C@]3(CC[C@@H]21)C/C4=N\OC(=O)CCC(=O)OCCCOc1no[n+]([O-])c1S(=O)(=O)c1ccccc1` displayed an IC50 of 33.4 µM. In the assay with HepG2, `COC(=O)[C@]1(C)CCC[C@@]2(C)[C@@H]3CC[C@@]4(C)C[C@]3(CC[C@@H]21)C/C4=N\OC(=O)CCC(=O)OCCCCOc1no[n+]([O-])c1S(=O)(=O)c1ccccc1` gave an IC50 of 5.16 µM.

For the molecule `COC(=O)[C@]1(C)CCC[C@@]2(C)[C@@H]3CC[C@@]4(C)C[C@]3(CC[C@@H]21)C/C4=N\OC(=O)CCC(=O)OCCOCCOc1no[n+]([O-])c1S(=O)(=O)c1ccccc1`, the figures for the IC50 (in assay [1]; in the assay with HepG2) were 2.12 µM and 2.75 µM, respectively. For `COC(=O)[C@]12CCC(C)(C)C[C@H]1[C@H]1C(=O)C=C3[C@@]4(C)C=C(C#N)C(=O)C(C)(C)[C@@H]4CC[C@@]3(C)[C@]1(C)CC2` [BARDOXOLONE METHYL] the same measures were 5.85 µM and 4.99 µM. Consider `CC[C@@]1(O)C(=O)OCc2c1cc1n(c2=O)Cc2cc3ccccc3nc2-1` [CAMPTOTHECIN], for which, in assay [1], the IC50 is 2.78 µM. This counts as single-digit micromolar. In the case of `C[C@@]12CC[C@@H]3[C@@](CC[C@H]4[C@@]3(C)CCC[C@@]4(C)C(=O)O)(CC1=O)C2` [ISOSTEVIOL], the IC50 (in assay [1]; with HepG2) was over 100 µM each time.
